Active and inactive are the calls of the source. No cut-off for these calls is given here.

Data set [1] addresses Sonic hedgehog protein (Homo sapiens) (UniProt Q15465). Put plainly: Activation of Shh pathway in human foreskin fibroblasts assessed as increase in VEGF expression after 48 hrs by ELISA. In short, it runs like this:
(§1)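 Primary foreskin fibroblasts were plated in DMEM with 10% FBS for 24 h, washed free of nonadherent cells and reseeded at 14000 cells/well. After 72 h the medium was replaced with compound (0.1–1.0 µm range, <0.1% DMSO). Cells were held 48 h at 37 °C, 5% CO2. Three independent experiments.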

The target in a further data set is Sonic hedgehog protein (Mus musculus, UniProt Q62226). As to the kind of experiment: Activation of Shh pathway in mouse Shh-Light II cells assessed as induction of gli1 expression after 48 hrs by […] luminescence assay. The format is functional, cell-based. The method in brief:
(§2)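 Shh-Light II cells were given compounds from DMSO stocks (final DMSO 0.1%; top concentration 1000 nm) for 48 h, then PBS-washed and lysed. Gli reporter luminescence was measured by dual-luciferase and normalized to constitutive Renilla. EC50 came from a Hill-slope fit of RLU/s versus concentration. 2–4 independent experiments, each in technical triplicate.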

Data set [2] relates to HUVEC. Put plainly: Cytotoxicity against HUVEC after 24 hrs by WST-1 assay. The class given is cell-based. The settings on record: Homo sapiens. The method in brief:
(§3)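 HUVEC were seeded at 7500 cells/well and exposed to a compound concentration series (<0.5% DMSO) for 24 h. WST-1 was then added and incubated 24 h. Absorbance at 440 and 650 nm was read, and the absorbance difference was plotted against concentration.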
On the technique in general: Tetrazolium assays rely on reduction of a dye to a coloured formazan, in cell work by metabolically active cells.

The target in data set [3] is Sonic hedgehog protein (Homo sapiens) (UniProt Q15465). As to the kind of experiment: Activation of Shh pathway in human foreskin fibroblasts assessed as induction of maximum VEGF expression at 1 uM after 48 hrs by ELISA relative to control. The method in brief: as §1
A general note: An ELISA detects its analyte on a solid surface through an enzyme-linked reagent.

Data set [4] has the same target. Put plainly: Activation of Shh pathway in human foreskin fibroblasts assessed as increase in VEGF expression at 0.1 to 1 uM after 48 hrs by ELISA relative to control. In short, it runs like this:
as §1

Data set [5] has as its system HUVEC. Put plainly: Cytotoxicity against HUVEC up to 10 uM after 24 hrs by WST-1 assay. The class given is cell-based. Particulars: human. In short, it runs like this:
as §3

The test system of data set [6] is HUVEC. As to the kind of experiment: Induction of HUVEC proliferation after 48 hrs by BrdU-incorporation assay. The format is functional, cell-based. The settings on record: Homo sapiens. In short, it runs like this:
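HUVEC were seeded at 5000 cells/well. After 24 h the medium was swapped for a compound dilution series (≤0.5% DMSO) and incubated 48 h. BrdU incorporation was read by chemiluminescent ELISA.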

Data set [7] is described as follows: Ratio of compound IC50 to SAG IC50 for HUVEC. Particulars: human, HUVEC cells; read-out: Ratio IC50. The class given is ADME, cell-based.
In data set [8] the test system is HUVEC. As to the kind of experiment: Induction of angiogenesis in HUVEC assessed as formation of cell sprouts after 48 hrs by 3D spheroid angiogenesis assay. The settings on record: Homo sapiens.
Data set [9] has as its target Sonic hedgehog protein (Mus musculus) (UniProt Q62226). As to the kind of experiment: Activation of Shh pathway in mouse Shh-Light II cells assessed as induction of gli1 expression at 1 uM after 48 hrs by […] luminescence assay. The format is functional, cell-based. In short, it runs like this: as §2
Data set [10] concerns the target Sonic hedgehog protein (Homo sapiens) (UniProt Q15465). As to the kind of experiment: Activation of Shh pathway in human foreskin fibroblasts assessed as induction of maximum VEGF expression at 0.5 uM after 48 hrs by ELISA relative to control. The method in brief: as §1

Chain of Sonic hedgehog protein (Homo sapiens) (Q15465 24-197 limits assumed): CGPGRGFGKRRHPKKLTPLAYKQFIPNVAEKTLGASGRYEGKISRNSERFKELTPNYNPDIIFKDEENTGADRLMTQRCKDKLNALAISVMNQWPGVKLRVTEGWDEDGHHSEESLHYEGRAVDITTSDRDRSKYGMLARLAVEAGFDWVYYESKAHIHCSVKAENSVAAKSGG
Chain of Sonic hedgehog protein (Q62226 25-198 limits assumed): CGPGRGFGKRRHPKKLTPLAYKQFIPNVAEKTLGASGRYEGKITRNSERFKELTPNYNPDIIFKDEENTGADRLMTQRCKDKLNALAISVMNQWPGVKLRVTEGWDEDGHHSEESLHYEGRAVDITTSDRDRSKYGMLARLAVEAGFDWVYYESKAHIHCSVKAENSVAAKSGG

A word on the EC50: it is the midpoint of the concentration-response curve. The term IC50 denotes the concentration needed to halve the response being measured. Lower therefore signals inhibition by little substance. Regarding `CN[C@H]1CC[C@H](N(Cc2cccc(-c3ccncc3)c2)C(=O)c2sc3cccc(Cl)c3c2Cl)CC1`, the values for the Activity result (in data set [1]; in data set [3]; with HUVEC [5]) were “Dose-dependent effect”, 32.4 pg/mL and “Non-toxic”, respectively. Moreover, the 50% effective concentration (EC50) on Sonic hedgehog protein came to 21.9 nM. The same molecule registered a half-maximal inhibitory concentration (IC50) with HUVEC [2] of 250000 nM. Further, in data set [4], the fold change (FC) was 7. The result in the data set with HUVEC [6] and in the data set on HUVEC [8] was inactive. In addition, the selectivity ratio in data set [7] worked out at 10.

For the molecule `O=C(c1sc2ccccc2c1Cl)N(Cc1ccnc2ccccc12)C1CCNCC1`, the outcome (in [9]; with HUVEC [6]; in the data set with HUVEC [8]) was inactive.

For the molecule `CN[C@H]1CC[C@@H](N(Cc2cccc(-c3ccncc3)c2)C(=O)c2sc3ccccc3c2Cl)CC1`, the Activity entry in [1] was “Dose-dependent effect”; in [3], 23.8 pg/mL; with HUVEC [5], “Non-toxic”. For the same molecule, at Sonic hedgehog protein, the EC50 was 61.8 nM. Further, the fold change (FC) in data set [4] was determined as 7. The outcome in the data set on HUVEC [6] and with HUVEC [8] was inactive.

In the case of `CN[C@H]1CC[C@H](N(Cc2cccc(-c3ccncc3)c2)C(=O)c2sc3cc(F)ccc3c2Cl)CC1`, the Activity result in data set [1] is “Dose-dependent effect”; in data set [3], 32.2 pg/mL; with HUVEC [5] it was “Non-toxic”. The EC50 at Sonic hedgehog protein was determined as 176 nM. The fold change (FC) in data set [4] was 7. Also, the outcome in the data set with HUVEC [6] and in the data set on HUVEC [8] was inactive.

As for `O=C(c1sc2ccccc2c1Cl)N(Cc1cccc(Br)c1)C1CCNCC1`, the result (in data set [9]; with HUVEC [6]; in the data set with HUVEC [8]) was inactive.

Turning to `CC(=O)Nc1ccc(CN(C(=O)c2sc3cccc(Cl)c3c2Cl)C2CCNCC2)cc1`, the result (in data set [9]; in the data set with HUVEC [6]; in the data set with HUVEC [8]) was inactive.

Turning to `CCOc1cc(C(=O)N(Cc2cccc(-c3ccncc3)c2)[C@H]2CC[C@H](NC)CC2)cc(OCC)c1OCC`, the outcome (in data set [9]; in the data set on HUVEC [6]; in the data set on HUVEC [8]) was inactive.

`CN[C@H]1CC[C@H](N(Cc2cccc(-c3ccncc3)c2)C(=O)c2[nH]c3ccccc3c2Cl)CC1`: the EC50 at Sonic hedgehog protein was 118 nM. Also, in the data set on HUVEC [5], the Activity result was “Non-toxic”. Besides, the outcome in the data set with HUVEC [6] and in the data set with HUVEC [8] was inactive.

In the case of `CN[C@H]1CC[C@H](N(Cc2cccc(-c3ccncc3)c2)C(=O)c2ccc(-c3ccccc3)o2)CC1`, the EC50 on Sonic hedgehog protein was found to be 53.8 nM. Besides, in the data set with HUVEC [5], the Activity entry is reported as “Non-toxic”. Moreover, the outcome in the data set with HUVEC [6] and with HUVEC [8] was inactive.

As for `CN[C@H]1CC[C@H](N(Cc2ccncc2)C(=O)c2sc3ccccc3c2Cl)CC1`, the result (in [9]; in the data set on HUVEC [6]; in the data set on HUVEC [8]) was inactive.

As for `CN[C@H]1CC[C@H](N(Cc2cccc(-c3ccncc3)c2)C(=O)c2sc3cc(Cl)ccc3c2Cl)CC1`, the outcome (in data set [9]; in the data set on HUVEC [6]; in the data set with HUVEC [8]) was inactive.

`O=C(c1sc2ccccc2c1Cl)N(Cc1cccc(-c2ccncc2)c1)C1CCNCC1`: the outcome (in data set [9]; in the data set on HUVEC [6]; with HUVEC [8]) was inactive.

For `CC(=O)Nc1ccc(CN(C(=O)c2sc3cc(F)ccc3c2Cl)C2CCNCC2)cc1`, the result (in data set [9]; with HUVEC [6]; in the data set with HUVEC [8]) was inactive.

Regarding `O=C(c1sc2cc(F)ccc2c1Cl)N(Cc1cccc(-c2ccncc2)c1)C1CCNCC1`, the outcome (in data set [9]; in the data set on HUVEC [6]; in the data set with HUVEC [8]) was inactive.

Consider `CN[C@H]1CC[C@H](N(Cc2ccnc3ccccc23)C(=O)c2sc3ccccc3c2Cl)CC1`, for which the outcome (in data set [9]; with HUVEC [6]; with HUVEC [8]) was inactive.

Consider `Cc1c(C(=O)N(Cc2cccs2)C2CCNCC2)oc2ccccc12`, for which the result (in data set [9]; in the data set on HUVEC [6]; in the data set with HUVEC [8]) was inactive.

For `CC(=O)Nc1ccc(CN(C(=O)c2sc3ccccc3c2Cl)C2CCNCC2)cc1`, the outcome (in [9]; in the data set with HUVEC [6]; with HUVEC [8]) was inactive.

Regarding `CN[C@H]1CC[C@H](N(Cc2cccc(-c3ccncc3)c2)C(=O)c2sc3ccccc3c2Cl)CC1`, the figures for the Activity entry (in [1]; with HUVEC [5]; in data set [10]) were “Dose-dependent effect”, “Non-toxic” and 29.6 pg/mL, respectively. Besides, the concentration giving a half-maximal response (EC50) at Sonic hedgehog protein is 8.8 nM. The same molecule had an IC50 in the data set with HUVEC [2] of 22000 nM. Further, in data set [4], the fold change (FC) came out at 7. The result with HUVEC [6] and in the data set with HUVEC [8] was inactive.

As to `CN[C@H]1CC[C@H](NCc2cccc(-c3ccncc3)c2)CC1`, the outcome (in data set [9]; in the data set with HUVEC [6]; in the data set on HUVEC [8]) was inactive.

As for `CC(=O)Nc1ccc(CN(C(=O)c2oc3ccccc3c2C)C2CCNCC2)cc1`, the result (in data set [9]; in the data set on HUVEC [6]; in the data set with HUVEC [8]) was inactive.

On to `O=C(c1sc2cccc(Cl)c2c1Cl)N(Cc1cccc(-c2ccncc2)c1)C1CCNCC1`, for which the result (in data set [9]; in the data set with HUVEC [6]; with HUVEC [8]) was inactive.

Regarding `O=C(c1sc2ccccc2c1Cl)N(Cc1ccco1)C1CCNCC1`, the outcome (in data set [9]; in the data set on HUVEC [6]; with HUVEC [8]) was inactive.

In the case of `O=C(c1sc2cccc(Cl)c2c1Cl)N(Cc1ccco1)C1CCNCC1`, the outcome (in [9]; in the data set with HUVEC [6]; with HUVEC [8]) was inactive.

In the case of `N#Cc1ccc(CN(C(=O)c2sc3cc(F)ccc3c2Cl)C2CCNCC2)cc1`, the outcome (in data set [9]; with HUVEC [6]; in the data set with HUVEC [8]) was inactive.

Take `CN[C@H]1CC[C@H](N(Cc2cccc(-c3ccncc3)c2)C(=O)c2oc3ccccc3c2C)CC1`: the result (in data set [9]; with HUVEC [6]; in the data set on HUVEC [8]) was inactive.

On to `N#Cc1ccc(CN(C(=O)c2sc3ccccc3c2Cl)C2CCNCC2)cc1`, for which the outcome (in [9]; with HUVEC [6]; in the data set with HUVEC [8]) was inactive.

With `CN[C@H]1CC[C@H](N(Cc2cccc(-c3ccncc3)c2)C(=O)c2cc3ccccc3s2)CC1`, the result (in data set [9]; in the data set on HUVEC [6]; in the data set on HUVEC [8]) was inactive.

In the case of `CN[C@H]1CC[C@@H](N(Cc2cccc(-c3ccncc3)c2)C(=O)c2sc3cccc(Cl)c3c2Cl)CC1`, the EC50 at Sonic hedgehog protein was determined as 7.6 nM. In the data set with HUVEC [5], the Activity entry is listed as “Non-toxic”. Moreover, the outcome in the data set on HUVEC [6] and with HUVEC [8] was inactive.

In the case of `O=C(c1sc2ccccc2c1Cl)N(Cc1cccs1)C1CCNCC1`, the result (in data set [9]; in the data set on HUVEC [6]; in the data set with HUVEC [8]) was inactive.

`O=C(c1sc2cc(F)ccc2c1Cl)N(Cc1ccco1)C1CCNCC1`: the outcome (in [9]; in the data set on HUVEC [6]; in the data set with HUVEC [8]) was inactive.

As for `N#Cc1ccc(CN(C(=O)c2sc3cccc(Cl)c3c2Cl)C2CCNCC2)cc1`, the result (in data set [9]; in the data set on HUVEC [6]; with HUVEC [8]) was inactive.

For the molecule `Cc1c(C(=O)N(Cc2ccco2)C2CCNCC2)oc2ccccc12`, the result (in data set [9]; in the data set on HUVEC [6]; in the data set on HUVEC [8]) was inactive.

The values are drawn from ChEMBL document CHEMBL2157999, “Potent small molecule Hedgehog agonists induce VEGF expression in vitro” (Bioorg Med Chem, 2012).
